From ChEMBL document CHEMBL5678805, “Intermittent administration of MEK inhibitor GDC-0973 plus PI3K inhibitor GDC-0941 triggers robust apoptosis and tumor growth inhibition” (Cancer Res, 2012)
The source made the active and inactive calls. No cut-off for these calls is given here.

Columns and labels:
[1] = target: Serine/threonine-protein kinase B-raf (Homo sapiens, UniProt P15056); assay: Inhibition of BRAF (unknown origin)
[2] = target: Calcium/calmodulin-dependent protein kinase type 1 (Homo sapiens, UniProt Q14012); assay: Inhibition of CaMK1 (unknown origin)
CDK6/cyclin D3 = CDK6/cyclin D3 (Homo sapiens, UniProt Q00534); assay: Inhibition of CDK6/cyclinD3 (unknown origin); format: protein-complex assay
[3] = target: Serine/threonine-protein kinase Chk2 (Homo sapiens, UniProt O96017); assay: Inhibition of CHK2 (unknown origin)
[4] = target: Vascular endothelial growth factor receptor 3 (Homo sapiens, UniProt P35916); assay: Inhibition of Flt4 (unknown origin)
[5] = target: Glycogen synthase kinase-3 beta (Homo sapiens, UniProt P49841); assay: Inhibition of GSK3beta (unknown origin)
[6] = target: Serine/threonine-protein kinase 10 (Homo sapiens, UniProt O94804); assay: Inhibition of LOK (unknown origin)
[7] = target: Ribosomal protein S6 kinase beta-1 (Homo sapiens, UniProt P23443); assay: Inhibition of p70S6K (unknown origin)
[8] = target: Serine/threonine-protein kinase PAK 6 (Homo sapiens, UniProt Q9NQU5); assay: Inhibition of PAK6 (unknown origin)
[9] = target: Serine/threonine-protein kinase pim-1 (Homo sapiens, UniProt P11309); assay: Inhibition of PIM1 (unknown origin)
MOLM-13 = assay: Antitumor activity against human MOLM-13 cells harboring FLT3 Y599_D600insFDFREYE and c-Cbl E366_Q409del mutant xenografted in mouse assessed as tumor growth inhibition at 5 mg/kg, po; format: functional; conditions: MOLM-13, read-out: TGI
Procedure, shortened: (§1)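 Human tumor xenografts in mice were dosed orally at the indicated mg/kg. Tumor volume was measured with calipers as (L×W×W)/2. %TGI = 100 × [1 − (AUC treatment/d)/(AUC vehicle/d)], using the area under the fitted tumor-growth curve per day for each dose group relative to vehicle.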

HCT-116 = assay: Antitumor activity against human HCT-116 cells harboring KRAS G13D/PIK3CA […]/CTNNB1 S45del/CDKN2A G23fs mutant xenografted in mouse assessed as tumor growth inhibition at 5 mg/kg, po; format: functional; conditions: read-out: TGI
Procedure, shortened: (§2)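 Single-agent dose ranging in human tumor xenograft mice at 2.5, 5 or 10 mg/kg oral. Tumor volume was measured by caliper as (L×W×W)/2. %TGI = 100×[1 − AUC(treatment/d)/AUC(vehicle/d)] from the fitted growth curve per dose group, relative to vehicle.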

A549 = assay: Antitumor activity against human A549 cells harboring KRAS G12S/LKB1Q37/SMARCA4 Q729/CDKN2A mutant xenografted in mouse assessed as tumor growth inhibition at 10 mg/kg, po; format: functional; conditions: read-out: TGI; procedure, shortened: as §2
Calu-6 = assay: Antitumor activity against human Calu-6 cells harboring KRAS Q61K and TP53 R196 mutant xenografted in mouse assessed as tumor growth inhibition at 10 mg/kg, po; format: functional; conditions: read-out: TGI; procedure, shortened: as §2
EBC-1 = assay: Antitumor activity against human EBC-1 cells harboring MET amp and EGFR G719S/L858R mutant xenografted in mouse assessed as tumor growth inhibition at 10 mg/kg, po; format: functional; conditions: read-out: TGI; procedure, shortened: as §2
NCI-H441 = assay: Antitumor activity against human NCI-H441 cells harboring KRAS G12V/TP53 R158L/MET high mutant xenografted in mouse assessed as tumor growth inhibition at 5 mg/kg, po; format: functional; conditions: read-out: TGI; procedure, shortened: as §1
NCI-H460 = assay: Antitumor activity against human NCI-H460 cells harboring KRAS Q61H/PIK3CA E545K/LKB1 Q37/CDKN2A mutant xenografted in mouse assessed as tumor growth inhibition at 5 mg/kg, po; format: functional; conditions: read-out: TGI; procedure, shortened: as §1
A2058 [10] = assay: Inhibition of PI3K/MEK signaling pathway in human A2058 cells assessed as decrease in ERK phosphorylation by incubated for 24 hrs by Western blot analysis; format: cell-based
A2058 [11] = assay: Antitumor activity against human A2058 cells xenografted in mouse assessed as tumor growth inhibition at 6 mg/kg, po administered once a day for 21 days in presence of 4-(2-(1H-indazol-4-yl)-6-((4-(methylsulfonyl)piperazin-1-yl)methyl)thieno[3,2-d]pyrimidin-4-yl)morpholine; format: functional; conditions: A2058, 504 h, time 21 day, read-out: TGI
Procedure, shortened: (§3)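 Human tumor xenografts in mice. Drugs given orally, as single agents or combined with the PI3K inhibitor. Schedules were daily (QD) or every third day (Q3D) over 21 days. Tumor volume was measured by caliper as (L×W×W)/2. %TGI = 100×[1 − AUC(treatment/d)/AUC(vehicle/d)] from fitted growth curves, with group means. Tumor lysates were immunoblotted for pS6.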

NCI-H2122 = assay: Antitumor activity against human NCI-H2122 cells xenografted in mouse assessed as tumor growth inhibition at 5 mg/kg, po administered once a day for 21 days; format: functional; conditions: NCI-H2122, 504 h, read-out: TGI, time 21 day
Procedure, shortened: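 Mice bearing NCI-H2122 xenografts were given MEK inhibitor, PI3K inhibitor, or both, orally once daily for 21 consecutive days at the doses labeled. Caliper tumor volumes were calculated as (L×W×W)/2. %TGI was derived from the AUC of the fitted growth curve per day relative to vehicle.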

DLD-1 = assay: Antitumor activity against human DLD-1 cells xenografted in mouse assessed as tumor growth inhibition at 10 mg/kg, po administered every third day for 21 days in presence of 4-(2-(1H-indazol-4-yl)-6-((4-(methylsulfonyl)piperazin-1-yl)methyl)thieno[3,2-d]pyrimidin-4-yl)morpholine; format: functional; conditions: DLD-1, 504 h, time 21 day, read-out: TGI; procedure, shortened: as §3
[12] = Antitumor activity against human A375.X1 cells xenografted in mouse assessed as tumor growth inhibition at 15 mg/kg, po administered every third day for 21 days in presence of 4-(2-(1H-indazol-4-yl)-6-((4-(methylsulfonyl)piperazin-1-yl)methyl)thieno[3,2-d]pyrimidin-4-yl)morpholine; format: functional; conditions: A375.X1, 504 h, time 21 day, read-out: TGI; procedure, shortened: as §3
888-mel [13] = assay: Upregulation of Bim level in human 888-mel cells preincubated with compound for 24 hrs followed by compound washout and measured after 2 hrs by immunoblotting analysis; format: functional, cell-based
888-mel [14] = assay: Induction of apoptosis in human 888-mel cells assessed as increase in cleaved PARP level preincubated with compound for 24 hrs followed by compound washout and measured after 2 hrs in presence of 4-(2-(1H-indazol-4-yl)-6-((4-(methylsulfonyl)piperazin-1-yl)methyl)thieno[3,2-d]pyrimidin-4-yl)morpholine by immunoblotting analysis; format: functional, cell-based
Procedure, shortened: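 The medium was then exchanged to remove compound. Lysates were prepared 2 and 24 h after washout and immunoblotted for cleaved PARP, p-AKT and p-ERK using HRP secondary antibody and ECL.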

A2058 [15] = assay: Antitumor activity against human A2058 cells harboring BRAF V600E/PTEN deletion mutant xenografted in mouse assessed as suppression of S6 phosphorylation at 15 mg/kg, po administered every third day for 21 days and measured after 72 hrs post dose in presence of 4-(2-(1H-indazol-4-yl)-6-((4-(methylsulfonyl)piperazin-1-yl)methyl)thieno[3,2-d]pyrimidin-4-yl)morpholine by Western blot analysis; format: functional, organism-based; conditions: time 576.0 hrs; procedure, shortened: as §3
A2058 [16] = assay: Antitumor activity against human A2058 cells harboring BRAF V600E/PTEN deletion mutant xenografted in mouse assessed as decrease in tumor volume at 1.5 mg/kg, po administered once daily for 21 days in presence of GDC-0980 by digital calipers analysis; format: functional, organism-based; conditions: time 21.0 day

Sequence of Serine/threonine-protein kinase 10 (O94804 whole entry): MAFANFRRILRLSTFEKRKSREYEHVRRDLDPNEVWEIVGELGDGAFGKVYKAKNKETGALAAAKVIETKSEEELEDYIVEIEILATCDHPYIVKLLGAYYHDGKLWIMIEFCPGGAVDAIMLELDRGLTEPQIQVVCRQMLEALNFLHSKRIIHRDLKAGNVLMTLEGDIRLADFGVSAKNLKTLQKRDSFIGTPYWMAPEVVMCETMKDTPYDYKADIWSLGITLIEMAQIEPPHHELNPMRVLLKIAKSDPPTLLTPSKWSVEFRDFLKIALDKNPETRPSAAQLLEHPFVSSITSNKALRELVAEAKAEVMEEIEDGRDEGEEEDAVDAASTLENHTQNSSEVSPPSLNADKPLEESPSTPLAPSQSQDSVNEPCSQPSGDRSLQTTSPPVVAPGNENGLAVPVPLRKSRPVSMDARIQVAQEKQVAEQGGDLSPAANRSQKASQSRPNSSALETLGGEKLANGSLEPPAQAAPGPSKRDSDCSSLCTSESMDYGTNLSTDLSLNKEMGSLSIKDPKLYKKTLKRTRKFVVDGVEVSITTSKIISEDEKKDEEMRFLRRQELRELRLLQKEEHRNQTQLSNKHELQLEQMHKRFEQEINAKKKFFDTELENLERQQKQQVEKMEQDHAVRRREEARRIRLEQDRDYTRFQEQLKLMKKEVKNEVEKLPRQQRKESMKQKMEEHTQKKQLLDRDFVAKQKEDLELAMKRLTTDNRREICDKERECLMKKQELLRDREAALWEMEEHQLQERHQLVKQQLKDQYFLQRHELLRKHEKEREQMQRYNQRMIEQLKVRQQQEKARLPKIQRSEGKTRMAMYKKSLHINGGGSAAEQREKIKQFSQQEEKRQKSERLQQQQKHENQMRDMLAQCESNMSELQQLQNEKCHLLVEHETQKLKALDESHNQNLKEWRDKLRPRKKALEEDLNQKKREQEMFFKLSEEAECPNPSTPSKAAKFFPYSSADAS
Sequence of Serine/threonine-protein kinase B-raf (P15056 whole entry): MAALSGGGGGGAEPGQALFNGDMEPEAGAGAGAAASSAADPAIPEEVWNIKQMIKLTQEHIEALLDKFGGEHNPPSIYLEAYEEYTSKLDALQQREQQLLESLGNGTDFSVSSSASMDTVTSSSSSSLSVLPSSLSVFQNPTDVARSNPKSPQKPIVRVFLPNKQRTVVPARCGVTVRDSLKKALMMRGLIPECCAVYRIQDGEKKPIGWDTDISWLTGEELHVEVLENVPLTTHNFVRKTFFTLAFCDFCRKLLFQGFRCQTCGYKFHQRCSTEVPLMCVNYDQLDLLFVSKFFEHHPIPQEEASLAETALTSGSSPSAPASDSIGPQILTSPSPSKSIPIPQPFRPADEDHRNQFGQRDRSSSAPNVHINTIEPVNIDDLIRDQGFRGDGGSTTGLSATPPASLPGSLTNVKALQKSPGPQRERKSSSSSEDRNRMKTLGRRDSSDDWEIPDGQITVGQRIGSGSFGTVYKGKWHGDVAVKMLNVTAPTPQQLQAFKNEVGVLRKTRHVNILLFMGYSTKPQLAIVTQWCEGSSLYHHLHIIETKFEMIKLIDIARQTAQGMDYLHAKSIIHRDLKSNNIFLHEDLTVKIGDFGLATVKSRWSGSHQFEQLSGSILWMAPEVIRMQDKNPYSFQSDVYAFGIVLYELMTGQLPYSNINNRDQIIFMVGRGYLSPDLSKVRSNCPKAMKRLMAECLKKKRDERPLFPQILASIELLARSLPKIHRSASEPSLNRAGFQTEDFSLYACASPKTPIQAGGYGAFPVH
Sequence of Ribosomal protein S6 kinase beta-1 (P23443 whole entry): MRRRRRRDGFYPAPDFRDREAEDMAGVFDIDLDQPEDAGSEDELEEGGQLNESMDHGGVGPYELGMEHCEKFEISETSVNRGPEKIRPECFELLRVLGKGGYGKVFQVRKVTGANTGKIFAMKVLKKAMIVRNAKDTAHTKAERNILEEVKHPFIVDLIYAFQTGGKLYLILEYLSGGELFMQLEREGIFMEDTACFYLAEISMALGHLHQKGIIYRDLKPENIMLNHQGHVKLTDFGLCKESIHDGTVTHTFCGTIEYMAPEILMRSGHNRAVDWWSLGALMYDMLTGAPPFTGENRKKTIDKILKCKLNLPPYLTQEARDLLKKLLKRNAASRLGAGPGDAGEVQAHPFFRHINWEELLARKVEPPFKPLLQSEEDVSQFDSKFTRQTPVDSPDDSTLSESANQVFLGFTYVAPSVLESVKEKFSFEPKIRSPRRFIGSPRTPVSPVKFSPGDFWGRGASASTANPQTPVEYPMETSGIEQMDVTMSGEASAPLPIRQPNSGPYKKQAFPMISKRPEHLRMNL
Sequence of Vascular endothelial growth factor receptor 3 (P35916 whole entry): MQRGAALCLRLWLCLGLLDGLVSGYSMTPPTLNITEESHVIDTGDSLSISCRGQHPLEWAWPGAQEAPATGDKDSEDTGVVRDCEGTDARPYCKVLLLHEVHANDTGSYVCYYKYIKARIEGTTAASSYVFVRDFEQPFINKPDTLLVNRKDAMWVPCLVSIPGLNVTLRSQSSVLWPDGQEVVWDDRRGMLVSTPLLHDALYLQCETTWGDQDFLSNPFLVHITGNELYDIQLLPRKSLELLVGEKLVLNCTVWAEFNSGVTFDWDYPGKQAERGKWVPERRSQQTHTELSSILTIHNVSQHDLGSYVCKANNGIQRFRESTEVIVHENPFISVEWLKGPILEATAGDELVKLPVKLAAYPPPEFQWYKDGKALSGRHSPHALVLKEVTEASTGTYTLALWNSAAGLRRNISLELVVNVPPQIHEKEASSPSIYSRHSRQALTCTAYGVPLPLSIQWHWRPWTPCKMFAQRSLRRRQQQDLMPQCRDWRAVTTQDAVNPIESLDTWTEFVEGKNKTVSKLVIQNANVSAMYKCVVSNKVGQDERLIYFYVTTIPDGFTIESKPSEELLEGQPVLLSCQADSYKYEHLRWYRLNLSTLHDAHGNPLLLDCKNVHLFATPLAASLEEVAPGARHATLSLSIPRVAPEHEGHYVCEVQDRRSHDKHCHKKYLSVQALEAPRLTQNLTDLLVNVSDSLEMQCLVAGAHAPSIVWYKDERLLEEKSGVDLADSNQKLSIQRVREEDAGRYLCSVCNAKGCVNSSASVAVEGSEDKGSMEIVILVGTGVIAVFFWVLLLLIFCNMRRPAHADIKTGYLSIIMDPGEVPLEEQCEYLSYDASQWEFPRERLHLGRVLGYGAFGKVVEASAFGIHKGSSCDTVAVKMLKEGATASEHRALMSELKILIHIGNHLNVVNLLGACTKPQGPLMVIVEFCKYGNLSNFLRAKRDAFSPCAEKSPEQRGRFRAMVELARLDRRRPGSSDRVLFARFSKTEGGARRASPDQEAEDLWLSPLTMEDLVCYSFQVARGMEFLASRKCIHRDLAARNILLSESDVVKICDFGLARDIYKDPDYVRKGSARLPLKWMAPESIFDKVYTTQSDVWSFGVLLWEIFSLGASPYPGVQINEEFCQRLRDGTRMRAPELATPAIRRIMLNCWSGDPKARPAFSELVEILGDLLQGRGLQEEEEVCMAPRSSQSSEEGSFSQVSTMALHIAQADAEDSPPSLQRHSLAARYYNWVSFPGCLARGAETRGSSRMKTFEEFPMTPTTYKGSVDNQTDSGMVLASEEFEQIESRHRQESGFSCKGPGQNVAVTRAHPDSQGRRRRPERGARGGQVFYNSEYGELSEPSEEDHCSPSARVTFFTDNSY
Sequence of Calcium/calmodulin-dependent protein kinase type 1 (Q14012 whole entry): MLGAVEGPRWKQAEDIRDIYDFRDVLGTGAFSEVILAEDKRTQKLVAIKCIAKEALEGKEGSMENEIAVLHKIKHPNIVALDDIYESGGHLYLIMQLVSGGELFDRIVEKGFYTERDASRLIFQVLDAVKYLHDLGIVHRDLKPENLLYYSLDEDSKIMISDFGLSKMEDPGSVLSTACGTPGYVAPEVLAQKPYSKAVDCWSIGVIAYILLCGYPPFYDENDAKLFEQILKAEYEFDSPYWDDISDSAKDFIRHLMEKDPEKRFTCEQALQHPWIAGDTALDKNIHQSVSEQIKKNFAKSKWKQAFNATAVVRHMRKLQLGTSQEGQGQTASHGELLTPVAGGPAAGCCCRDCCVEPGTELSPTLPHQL
Sequence of Serine/threonine-protein kinase PAK 6 (Q9NQU5 whole entry): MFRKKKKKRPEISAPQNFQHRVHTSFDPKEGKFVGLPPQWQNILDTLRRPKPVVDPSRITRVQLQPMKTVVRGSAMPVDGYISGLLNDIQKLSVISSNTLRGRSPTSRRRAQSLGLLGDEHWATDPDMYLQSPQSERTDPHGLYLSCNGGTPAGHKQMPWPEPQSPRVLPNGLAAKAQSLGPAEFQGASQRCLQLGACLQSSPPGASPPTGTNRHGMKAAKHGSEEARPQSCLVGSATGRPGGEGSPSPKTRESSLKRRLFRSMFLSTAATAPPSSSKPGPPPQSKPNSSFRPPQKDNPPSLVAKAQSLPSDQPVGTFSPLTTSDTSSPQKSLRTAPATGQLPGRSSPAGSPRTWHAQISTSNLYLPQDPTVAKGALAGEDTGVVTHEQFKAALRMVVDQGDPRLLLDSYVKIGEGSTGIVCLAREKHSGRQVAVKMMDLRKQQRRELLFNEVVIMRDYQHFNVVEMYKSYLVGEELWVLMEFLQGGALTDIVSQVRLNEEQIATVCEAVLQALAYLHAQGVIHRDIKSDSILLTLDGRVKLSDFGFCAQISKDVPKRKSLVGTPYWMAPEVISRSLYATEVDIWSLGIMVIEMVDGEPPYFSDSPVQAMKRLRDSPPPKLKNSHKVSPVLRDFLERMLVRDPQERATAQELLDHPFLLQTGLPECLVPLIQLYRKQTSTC
Sequence of Serine/threonine-protein kinase pim-1 (P11309 whole entry): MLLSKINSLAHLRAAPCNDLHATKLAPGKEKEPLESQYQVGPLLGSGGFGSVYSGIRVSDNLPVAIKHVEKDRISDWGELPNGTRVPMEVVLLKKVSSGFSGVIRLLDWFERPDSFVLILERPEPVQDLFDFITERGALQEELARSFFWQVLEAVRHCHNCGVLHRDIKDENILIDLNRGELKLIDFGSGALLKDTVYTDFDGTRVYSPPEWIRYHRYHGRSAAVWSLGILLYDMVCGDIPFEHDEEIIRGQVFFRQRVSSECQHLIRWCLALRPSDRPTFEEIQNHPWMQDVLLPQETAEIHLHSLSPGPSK

IC50 [1]: > 10 µM | IC50 [2]: > 10 µM | IC50 (CDK6/cyclin D3): > 10 µM | IC50 [3]: > 10 µM | IC50 [4]: > 10 µM | IC50 [5]: > 10 µM | IC50 [6]: > 10 µM | IC50 [7]: > 10 µM | IC50 [8]: > 10 µM | IC50 [9]: > 10 µM
SMILES: O=C(c1ccc(F)c(F)c1Nc1ccc(I)cc1F)N1CC(O)([C@@H]2CCCCN2)C1 [COBIMETINIB]
inhibition in vivo at 5 mg/kg (MOLM-13): -6% | inhibition in vivo at 5 mg/kg (HCT-116): 68.7% | inhibition in vivo at 10 mg/kg (A549): 108% | inhibition in vivo at 10 mg/kg (Calu-6): 44% | inhibition in vivo at 10 mg/kg (EBC-1): 40% | inhibition in vivo at 5 mg/kg (NCI-H441): 59% | inhibition in vivo at 5 mg/kg (NCI-H460): 34.5% | inhibition (A2058 [10]): Active | inhibition in vivo at 6 mg/kg (A2058 [11]): 73% | inhibition in vivo at 5 mg/kg (NCI-H2122): 49% | inhibition in vivo at 10 mg/kg (DLD-1): 72% | inhibition in vivo at 15 mg/kg [12]: 122% | Activity (888-mel [13]): Active | Activity (888-mel [14]): inactive | Activity (A2058 [15]): Active | Activity (A2058 [16]): Active
